# Measurements as given in ChEMBL document CHEMBL3351239, “Polyketide glycosides from Bionectria ochroleuca inhibit Candida albicans biofilm formation” (J Nat Prod, 2014).
# Legend:
# Candida albicans [1] = assay: Potentiation of amphotericin B-induced antimicrobial effect against Candida albicans SC5314 assessed as ratio of MIC for compound plus amphotericin B to MIC for compound alone incubated for 48 hrs by XTT assay; assay type: functional
# Summary of the method: (§1)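 Checkerboard assay: C. albicans seeded in 96-well format with test compound alone or combined with amphotericin B, in RPMI-1640 plus MOPS, for 48 h at 37 °C. Viability was read by XTT, with MIC = lowest concentration giving ≥80% metabolic reduction. FIC = MIC in combination / MIC alone for each agent; FICI = FICA + FICB.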
# Candida albicans [2] = assay: Growth inhibition of Candida albicans SC5314 assessed as reduction in reduction in metabolic activity incubated for 48 hrs by XTT assay; assay type: organism-based; conditions: SC5314, 48 h
# Summary of the method: (§2)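 SC5314 grown overnight at 37 °C in BHI, washed in PBS and resuspended in RPMI-1640 with 0.17 M MOPS at pH 7.0. Cells at 2.5 × 10^3 cells/mL were exposed to serial dilutions from 20 mM DMSO stocks (final DMSO ≤1% v/v) for 48 h at 37 °C. Viability was read by XTT (0.1 mg/mL, 1 h, A492). MIC = lowest concentration giving ≥80% drop in metabolic activity, per CLSI M27-A3.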
# Candida albicans [3] = assay: Antimicrobial activity against Candida albicans SC5314 in presence of amphotericin B incubated for 48 hrs by XTT assay; assay type: functional; conditions: SC5314, 48 h; summary of the method: as §1
# Candida albicans [4] = assay: Potentiation of amphotericin B-induced antimicrobial effect against Candida albicans SC5314 incubated for 48 hrs by XTT assay; assay type: functional; summary of the method: as §1
# Candida albicans [5] = assay: Antimicrobial activity against Candida albicans SC5314 incubated for 48 hrs by XTT assay; assay type: functional; conditions: SC5314, 48 h; summary of the method: as §2
# Candida albicans [6] = assay: Potentiation of amphotericin B-induced antimicrobial effect against Candida albicans SC5314 assessed as ratio of MIC for compound plus amphotericin B to MIC for amphotericin B alone incubated for 48 hrs by XTT assay; assay type: functional; summary of the method: as §1
# Candida albicans [7] = assay: Inhibition of biofilm formation of Candida albicans SC5314 incubated for 48 hrs by XTT assay; assay type: functional, organism-based; conditions: SC5314, 48 h
# Summary of the method: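 SC5314 pregrown in BHI overnight at 37 °C, washed, and seeded at 2.5 × 10^3 cells/mL in RPMI-1640/MOPS pH 7.0 with diluted compounds (DMSO ≤1% v/v final) for 48 h at 37 °C. Nonadherent cells were removed by two PBS washes and fresh medium added. Biofilm was quantified by XTT at A492. IC50 = concentration at 50% of maximal biofilm formation. Triplicate wells, three separate occasions.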
Compound,Ratio (Candida albicans [1]),IC50 (Candida albicans [2]) [µM],MIC80 (Candida albicans [3]) [µM],fractional inhibitory concentration index (FICI) (Candida albicans [4]),MIC80 (Candida albicans [5]) [µM],Ratio (Candida albicans [6]),IC50 (Candida albicans [7]) [µM]
CC[C@H](C)C[C@H](C)C[C@H](C)[C@@H](O[C@@H]1O[C@H](COC(C)=O)[C@@H](O)[C@H](O)[C@@H]1O)[C@@H](C)/C=C(\C)[C@@H](O)[C@@H](C)/C=C(\C)[C@@H](O)[C@@H](C)/C=C(\C)C(=O)OC[C@@H](O)[C@@H](O)[C@H](O)[C@H](O)CO,0.03,36.3,1.25,0.28,50,0.25,1.5
CC[C@H](C)C[C@H](C)C[C@H](C)[C@@H](O[C@@H]1O[C@H](CO)[C@@H](O)[C@H](O)[C@@H]1O)[C@@H](C)/C=C(\C)[C@@H](O)[C@@H](C)/C=C(\C)[C@@H](O)[C@@H](C)/C=C(\C)C(=O)OC[C@@H](O)[C@@H](O)[C@H](O)CO,<0.01,> 100,1.25,<0.26,> 100,0.25,1.5
CC[C@H](C)C[C@H](C)C[C@H](C)[C@@H](O[C@@H]1O[C@H](CO)[C@@H](O)[C@H](O)[C@@H]1O)[C@@H](C)/C=C(\C)[C@@H](O)[C@@H](C)/C=C(\C)[C@@H](O)[C@@H](C)/C=C(\C)C(=O)OC[C@@H](O)[C@@H](O)[C@H](O)[C@H](O)CO,<0.05,> 100,5,<0.3,> 100,0.25,1.1
CC[C@H](C)C[C@H](C)C[C@H](C)[C@@H](O[C@@H]1O[C@H](COC(C)=O)[C@@H](O)[C@H](O)[C@@H]1O)[C@@H](C)/C=C(\C)[C@@H](O)[C@@H](C)/C=C(\C)[C@@H](O)[C@@H](C)/C=C(\C)C(=O)OC[C@@H](O)[C@@H](O)[C@H](O)CO,0.03,41,1.25,0.28,50,0.25,1.2
CCC(C)CC(C)CC(C)C(O[C@@H]1O[C@H](CO)[C@@H](O)[C@H](O)[C@@H]1O)C(C)/C=C(\C)C(O)C(C)/C=C(\C)C(O)C(C)C(=O)O (stereo partly specified),<0.05,> 100,5,<0.3,> 100,0.25,5
CCCCCC#CCC#CCC#CCC#CCCCC(=O)O,,> 100,,,,,3.4
CC[C@H](C)C[C@H](C)C[C@H](C)[C@@H](O[C@@H]1O[C@H](COC(C)=O)[C@@H](O)[C@H](O)[C@@H]1O)[C@@H](C)/C=C(\C)[C@@H](O)[C@@H](C)/C=C(\C)[C@@H](O)[C@@H](C)/C=C(\C)[C@@H](O)[C@@H](C)C(=O)OC[C@@H](O)[C@@H](O)[C@H](O)[C@H](O)CO,0.03,24.1,1.25,0.28,50,0.25,1.5
CC[C@H](C)C[C@H](C)C[C@H](C)[C@@H](O[C@@H]1O[C@H](CO)[C@@H](O)[C@H](O)[C@@H]1O)[C@@H](C)/C=C(\C)[C@@H](O)[C@@H](C)/C=C(\C)[C@@H](O)[C@@H](C)/C=C(\C)[C@@H](O)[C@@H](C)C(=O)O,<0.05,> 100,5,<0.3,> 100,0.25,2.4
